From ChEMBL document CHEMBL1152483, “To determine the cytotoxicity of chlorambucil and one of its nitro-derivatives, conjugated to prasterone and pregnenolone, towards eight human cancer cell-lines” (Eur J Med Chem, 2009)

System: not listed separately
Test: Metabolic stability in rat liver assessed as half life
Assay type: ADME, tissue-based
Conditions: not given
`CC(C)(C)OC(=O)CCCc1ccc(N(CCCl)CCCl)cc1` [CHLORAMBUCIL TERTIARY BUTYL ESTER] showed a half-life of 2 h.

System: MDA-MB-468
Test: Cytotoxicity against human MDA-MB-468 cells […] after 5 days by MTT assay
Assay type: functional, cell-based
Conditions: MDA-MB-468, 120 h
In short: (§1)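 Cells are grown in RPMI with 2 mM L-glutamine and 10% FBS and seeded at 400–1000 per well. They get doubling dilutions of drug, each dose in triplicate, for five days at 37 °C, 5% CO2, humidified. MTT at 3 mg/ml is added for 3 h, and formazan is dissolved in DMSO and read at 540 nm minus 620 nm. % growth inhibition is taken against control wells and IC50 calculated.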
Work on `CC(=O)[C@H]1CC[C@H]2[C@@H]3CC=C4C[C@@H](OC(=O)CCCc5ccc(N(CCCl)CCCl)cc5)CC[C@]4(C)[C@H]3CC[C@]12C` yielded an IC50 of 10.3 µM. With `C[C@]12CC[C@H](OC(=O)CCCc3ccc(N(CCCl)CCCl)c([N+](=O)[O-])c3)CC1=CC[C@@H]1[C@@H]2CC[C@]2(C)C(=O)CC[C@@H]12` the IC50 was 7.25 µM. `O=C(O)CCCc1ccc(N(CCCl)CCCl)cc1` [CHLORAMBUCIL] gave an IC50 of 0.65 µM.

System: MCF7
Test: Cytotoxicity against human MCF7 cells expressing estrogen and progesterone receptor after 5 days by MTT assay
Assay type: functional, cell-based
Conditions: MCF7, 120 h
In short: as §1
Work on `CC(=O)[C@H]1CC[C@H]2[C@@H]3CC=C4C[C@@H](OC(=O)CCCc5ccc(N(CCCl)CCCl)cc5)CC[C@]4(C)[C@H]3CC[C@]12C` yielded an IC50 of 90 µM. With `C[C@]12CC[C@H](OC(=O)CCCc3ccc(N(CCCl)CCCl)c([N+](=O)[O-])c3)CC1=CC[C@@H]1[C@@H]2CC[C@]2(C)C(=O)CC[C@@H]12` the IC50 was over 100 µM. For `O=C(O)CCCc1ccc(N(CCCl)CCCl)cc1` [CHLORAMBUCIL], the IC50 was 4.5 µM.

System: not listed separately
Test: Cytotoxicity against human OVCA3 cells after 5 days by MTT assay
Assay type: functional, cell-based
Conditions: OVCA3, 120 h
In short: as §1
For `CC(=O)[C@H]1CC[C@H]2[C@@H]3CC=C4C[C@@H](OC(=O)CCCc5ccc(N(CCCl)CCCl)cc5)CC[C@]4(C)[C@H]3CC[C@]12C`, the IC50 was 88.8 µM. Compound `C[C@]12CC[C@H](OC(=O)CCCc3ccc(N(CCCl)CCCl)c([N+](=O)[O-])c3)CC1=CC[C@@H]1[C@@H]2CC[C@]2(C)C(=O)CC[C@@H]12` has an IC50 of over 100 µM. With `O=C(O)CCCc1ccc(N(CCCl)CCCl)cc1` [CHLORAMBUCIL] the IC50 was 8.92 µM.

System: MDA-MB-468
Test: Cytotoxicity against human MDA-MB-468 cells transfected with NAD(P)H: quinone oxidoreductase NQO1 after 5 days by MTT assay
Assay type: functional, cell-based
Conditions: MDA-MB-468, 120 h
In short: as §1
For `CC(=O)[C@H]1CC[C@H]2[C@@H]3CC=C4C[C@@H](OC(=O)CCCc5ccc(N(CCCl)CCCl)cc5)CC[C@]4(C)[C@H]3CC[C@]12C`, the IC50 was 20.5 µM. For `C[C@]12CC[C@H](OC(=O)CCCc3ccc(N(CCCl)CCCl)c([N+](=O)[O-])c3)CC1=CC[C@@H]1[C@@H]2CC[C@]2(C)C(=O)CC[C@@H]12`, the IC50 was 10.6 µM. For `O=C(O)CCCc1ccc(N(CCCl)CCCl)cc1` [CHLORAMBUCIL], the IC50 was 0.79 µM.

System: not listed separately
Test: Alkylating activity in 0.2 M acetate buffer of pH 5.6 at 0.1 to 1 mM after 4 hrs by spectrophotometry relative to chlorambucil
Assay type: physicochemical
Conditions: pH 5.6, 4 h, 1000 µM
In short: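 Each compound at 0.1–1.0 mM in 50% (v/v) acetone/ethanol is added to 0.2 M acetate buffer pH 5.6 with 5% (w/v) p-nitrobenzyl pyridine in acetone and incubated 4 h at 37 °C. Colour is then developed with 25% (v/v) 3-amino-1-propanol in tert-butanol and absorbance read at 560 nm.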
Compound `CC(=O)[C@H]1CC[C@H]2[C@@H]3CC=C4C[C@@H](OC(=O)CCCc5ccc(N(CCCl)CCCl)cc5)CC[C@]4(C)[C@H]3CC[C@]12C` has an Activity of 18%. Compound `C[C@]12CC[C@H](OC(=O)CCCc3ccc(N(CCCl)CCCl)c([N+](=O)[O-])c3)CC1=CC[C@@H]1[C@@H]2CC[C@]2(C)C(=O)CC[C@@H]12` has an Activity of 8%. With `O=C(O)CCCc1ccc(N(CCCl)CCCl)cc1` [CHLORAMBUCIL] the Activity was over 100%.

System: not listed separately
Test: Chemical stability assessed as rate of hydrolysis after 24 hrs by HPLC analysis in presence of pig liver esterase
Assay type: physicochemical
Conditions: read-out: Activity
In short: (§2)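 Porcine liver esterase is preincubated about 15 min at 37 °C in phosphate buffer pH 7.4, then ester is added. Aliquots are taken at set times, quenched with an equal volume of acetonitrile, vortexed and spun 10 min at 11,600 g. Samples are run on RP-HPLC (C18, 2% acetic acid/acetonitrile pH 5.2, 1.2 ml/min, 254 nm). The zero reaction is ester in buffer alone for 15 min.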
Compound `CC(=O)[C@H]1CC[C@H]2[C@@H]3CC=C4C[C@@H](OC(=O)CCCc5ccc(N(CCCl)CCCl)cc5)CC[C@]4(C)[C@H]3CC[C@]12C` has a metabolised at 24 h of 83%. `C[C@]12CC[C@H](OC(=O)CCCc3ccc(N(CCCl)CCCl)c([N+](=O)[O-])c3)CC1=CC[C@@H]1[C@@H]2CC[C@]2(C)C(=O)CC[C@@H]12` showed a metabolised at 24 h of 83%.

System: MDA-MB-468
Test: Ratio of IC50 for […] human MDA-MB-468 cells transfected with NAD(P)H: quinone oxidoreductase NQO1 to IC50 for human MDA-MB-468 cells […]
Assay type: functional
Conditions: not given
With `CC(=O)[C@H]1CC[C@H]2[C@@H]3CC=C4C[C@@H](OC(=O)CCCc5ccc(N(CCCl)CCCl)cc5)CC[C@]4(C)[C@H]3CC[C@]12C` the “Ratio IC50” value was 2. For `C[C@]12CC[C@H](OC(=O)CCCc3ccc(N(CCCl)CCCl)c([N+](=O)[O-])c3)CC1=CC[C@@H]1[C@@H]2CC[C@]2(C)C(=O)CC[C@@H]12`, the “Ratio IC50” value was 1.5.

System: Daoy
Test: Cytotoxicity against human DaOY cells after 5 days by MTT assay
Assay type: functional, cell-based
Conditions: 120 h
In short: as §1
Work on `CC(=O)[C@H]1CC[C@H]2[C@@H]3CC=C4C[C@@H](OC(=O)CCCc5ccc(N(CCCl)CCCl)cc5)CC[C@]4(C)[C@H]3CC[C@]12C` yielded an IC50 of 41.9 µM. Work on `C[C@]12CC[C@H](OC(=O)CCCc3ccc(N(CCCl)CCCl)c([N+](=O)[O-])c3)CC1=CC[C@@H]1[C@@H]2CC[C@]2(C)C(=O)CC[C@@H]12` yielded an IC50 of over 100 µM. Work on `O=C(O)CCCc1ccc(N(CCCl)CCCl)cc1` [CHLORAMBUCIL] yielded an IC50 of 1.36 µM.

System: NCI-H460
Test: Cytotoxicity against human H460 cells after 5 days by MTT assay
Assay type: functional, cell-based
Conditions: NCI-H460, 120 h
In short: as §1
`CC(=O)[C@H]1CC[C@H]2[C@@H]3CC=C4C[C@@H](OC(=O)CCCc5ccc(N(CCCl)CCCl)cc5)CC[C@]4(C)[C@H]3CC[C@]12C` gave an IC50 of 36.2 µM. Compound `C[C@]12CC[C@H](OC(=O)CCCc3ccc(N(CCCl)CCCl)c([N+](=O)[O-])c3)CC1=CC[C@@H]1[C@@H]2CC[C@]2(C)C(=O)CC[C@@H]12` has an IC50 of over 100 µM. For `O=C(O)CCCc1ccc(N(CCCl)CCCl)cc1` [CHLORAMBUCIL], the IC50 was 2.19 µM.

System: WiDr
Test: Cytotoxicity against human WiDr cells after 5 days by MTT assay
Assay type: functional, cell-based
Conditions: 120 h
In short: as §1
Work on `CC(=O)[C@H]1CC[C@H]2[C@@H]3CC=C4C[C@@H](OC(=O)CCCc5ccc(N(CCCl)CCCl)cc5)CC[C@]4(C)[C@H]3CC[C@]12C` yielded an IC50 of 86.3 µM. Work on `C[C@]12CC[C@H](OC(=O)CCCc3ccc(N(CCCl)CCCl)c([N+](=O)[O-])c3)CC1=CC[C@@H]1[C@@H]2CC[C@]2(C)C(=O)CC[C@@H]12` yielded an IC50 of over 100 µM. Work on `O=C(O)CCCc1ccc(N(CCCl)CCCl)cc1` [CHLORAMBUCIL] yielded an IC50 of 7.13 µM.

System: not listed separately
Test: Chemical stability assessed as rate of hydrolysis after 2 hrs by HPLC analysis in presence of pig liver esterase
Assay type: physicochemical
Conditions: read-out: Activity
In short: as §2
In the case of `CC(=O)[C@H]1CC[C@H]2[C@@H]3CC=C4C[C@@H](OC(=O)CCCc5ccc(N(CCCl)CCCl)cc5)CC[C@]4(C)[C@H]3CC[C@]12C`, the metabolised at 2 h is reported as 24%. With `C[C@]12CC[C@H](OC(=O)CCCc3ccc(N(CCCl)CCCl)c([N+](=O)[O-])c3)CC1=CC[C@@H]1[C@@H]2CC[C@]2(C)C(=O)CC[C@@H]12` the metabolised at 2 h was 24%.

System: A-375
Test: Cytotoxicity against human A375 cells after 5 days by MTT assay
Assay type: functional, cell-based
Conditions: A-375, 120 h
In short: as §1
Compound `CC(=O)[C@H]1CC[C@H]2[C@@H]3CC=C4C[C@@H](OC(=O)CCCc5ccc(N(CCCl)CCCl)cc5)CC[C@]4(C)[C@H]3CC[C@]12C` has an IC50 of 74.2 µM. `C[C@]12CC[C@H](OC(=O)CCCc3ccc(N(CCCl)CCCl)c([N+](=O)[O-])c3)CC1=CC[C@@H]1[C@@H]2CC[C@]2(C)C(=O)CC[C@@H]12` gave an IC50 of over 100 µM. Compound `O=C(O)CCCc1ccc(N(CCCl)CCCl)cc1` [CHLORAMBUCIL] has an IC50 of 2.58 µM.

System: not listed separately
Test: Chemical stability in phosphate buffer saline at pH 7.4 assessed as compound degradation by HPLC analysis
Assay type: physicochemical
Conditions: read-out: Activity
In short: (§3)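 Esters are stored in phosphate buffered saline at 37 °C. Stability is followed over forty-five days by RP-HPLC (C18, acetic acid/acetonitrile pH 5.2, 1.2 ml/min, UV 254 nm), supported by infrared spectroscopy.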
Work on `C[C@]12CC[C@H](OC(=O)CCCc3ccc(N(CCCl)CCCl)c([N+](=O)[O-])c3)CC1=CC[C@@H]1[C@@H]2CC[C@]2(C)C(=O)CC[C@@H]12` yielded a degraded of 46%.

System: not listed separately
Test: Chemical stability in phosphate buffer saline assessed as half life by HPLC analysis
Assay type: physicochemical
Conditions: not given
In short: as §3
Work on `O=C(O)CCCc1ccc(N(CCCl)CCCl)cc1` [CHLORAMBUCIL] yielded a half-life of 1 h.

System: not listed separately
Test: Partition coefficient, log P after 1 hr by UV spectroscopy
Assay type: physicochemical
Conditions: octanol/water
In short: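 Compound is shaken in n-octanol/water for 1 h at 20 °C, then spun 10 min at 3600 g and the phases separated. Original and shaken solutions are diluted to 0.8 mg% and compared by UV spectroscopy at 200–400 nm. Log P is calculated by the Leo method.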
`CC(=O)[C@H]1CC[C@H]2[C@@H]3CC=C4C[C@@H](OC(=O)CCCc5ccc(N(CCCl)CCCl)cc5)CC[C@]4(C)[C@H]3CC[C@]12C` gave a logP at 1 h of over 8. `C[C@]12CC[C@H](OC(=O)CCCc3ccc(N(CCCl)CCCl)c([N+](=O)[O-])c3)CC1=CC[C@@H]1[C@@H]2CC[C@]2(C)C(=O)CC[C@@H]12` gave a logP at 1 h of over 8. Compound `O=C(O)CCCc1ccc(N(CCCl)CCCl)cc1` [CHLORAMBUCIL] has a logP at 1 h of 3.8.

System: not listed separately
Test: Metabolic stability in rat blood assessed as half life
Assay type: ADME, tissue-based
Conditions: not given
Work on `CC(C)(C)OC(=O)CCCc1ccc(N(CCCl)CCCl)cc1` [CHLORAMBUCIL TERTIARY BUTYL ESTER] yielded a half-life of 7 h.

System: not listed separately
Test: Metabolic stability in human plasma assessed as rate of hydrolysis after 24 hrs
Assay type: ADME, cell-free
Conditions: read-out: Activity
In short: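 Ester stock is made in absolute ethanol and added to freshly prepared human plasma with PBS, then incubated at 37 °C. Samples are mixed with an equal volume of mobile phase, spun 20 min at 11,600 g, and the supernatant is diluted in mobile phase for RP-HPLC.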
With `CC(=O)[C@H]1CC[C@H]2[C@@H]3CC=C4C[C@@H](OC(=O)CCCc5ccc(N(CCCl)CCCl)cc5)CC[C@]4(C)[C@H]3CC[C@]12C` the metabolised at 24 h was 37%. `C[C@]12CC[C@H](OC(=O)CCCc3ccc(N(CCCl)CCCl)c([N+](=O)[O-])c3)CC1=CC[C@@H]1[C@@H]2CC[C@]2(C)C(=O)CC[C@@H]12` gave a metabolised at 24 h of 51%.
